# Screens from PubChem.
# An excerpt weighted towards active compounds, which were near 2.3% of everything screened.
# TRPC4 block: TRPC4 (mouse) channel inhibition. 300,000 tested, 0.39% active. AID 2247. B-score at 10 µM. HEK293 TRPC4beta/mu-opioid, DAMGO-evoked Fluo4 calcium flux; stronger effect = lower value. Q9QUQ5;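 active means B-score over 3 SD under the library average, no early fluorescence shift, positive overall ratio signal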
#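 Assay system – HEK293 line stably carrying TRPC4beta and mu-opioid receptor · Doses – single dose · Detection – Fluo4 calcium-dye fluorescence, kinetic read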
# TRPC4 act: opens the mouse TRPC4 cation channel. Q9QUQ5. HEK293 TRPC4beta/mu-opioid, Fluo4 calcium fluorescence; stronger effect = higher value. B-score at 10 µM. 310,000 tested, 0.49% active. AID 2237;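 active means B-score above 5 SD of library B-scores, and initial fluorescence ratio not above library mean plus 5 SD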;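 further: positive B-score marks a calcium rise read as TRPC4 activation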
#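 Assay system: HEK293 stable line with TRPC4beta plus mu-opioid receptor; schedule: 45 min room-temperature Fluo4 loading, 110 s read; technique: kinetic Fluo4 calcium fluorescence; evaluation: integrated baseline-normalised fluorescence ratio, converted to per-well B score; controls: buffer (low) and maximal DAMGO (high)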
# TRPC6 inh: mouse TRPC6 channel inhibition | Q61143 | HEK293-TRPC6, membrane potential dye, ACh-evoked depolarization; stronger effect = lower value | 310,000 tested, 1.1% active | B-score at 10 µM;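 active means B-score under library mean minus 3 SD, initial fluorescence not abnormally high, positive integrated signal ratio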;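 further: B-score derived from integrated fluorescence ratio over the kinetic read; more negative B-score means stronger inhibition of depolarization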
# Target sequence (Q61143 whole entry, looked up): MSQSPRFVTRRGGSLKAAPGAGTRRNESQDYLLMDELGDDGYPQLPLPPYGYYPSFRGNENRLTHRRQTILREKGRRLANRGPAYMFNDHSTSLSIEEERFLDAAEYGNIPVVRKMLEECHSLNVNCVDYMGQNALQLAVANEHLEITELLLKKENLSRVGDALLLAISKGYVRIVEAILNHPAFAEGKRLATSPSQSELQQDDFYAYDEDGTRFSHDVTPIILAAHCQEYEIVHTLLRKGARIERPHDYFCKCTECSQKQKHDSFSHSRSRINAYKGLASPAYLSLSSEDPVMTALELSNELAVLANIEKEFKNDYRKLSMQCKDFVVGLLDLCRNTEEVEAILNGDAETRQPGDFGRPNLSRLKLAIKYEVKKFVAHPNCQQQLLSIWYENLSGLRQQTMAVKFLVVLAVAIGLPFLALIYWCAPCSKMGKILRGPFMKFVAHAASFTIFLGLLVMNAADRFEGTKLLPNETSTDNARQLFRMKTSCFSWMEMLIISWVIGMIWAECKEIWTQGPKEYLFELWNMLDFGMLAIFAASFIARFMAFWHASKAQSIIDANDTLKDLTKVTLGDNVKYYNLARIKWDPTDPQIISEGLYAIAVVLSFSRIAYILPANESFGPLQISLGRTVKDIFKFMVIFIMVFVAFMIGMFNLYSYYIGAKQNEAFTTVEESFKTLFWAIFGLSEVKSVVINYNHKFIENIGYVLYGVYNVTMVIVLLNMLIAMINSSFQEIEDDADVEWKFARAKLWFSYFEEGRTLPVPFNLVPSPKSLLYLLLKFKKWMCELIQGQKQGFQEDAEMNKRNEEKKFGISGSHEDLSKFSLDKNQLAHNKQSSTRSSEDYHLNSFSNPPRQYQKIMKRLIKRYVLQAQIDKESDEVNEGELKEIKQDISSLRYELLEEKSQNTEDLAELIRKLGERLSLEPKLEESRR
# TRPC6 act: mouse TRPC6 channel activation; HEK293-TRPC6 membrane potential dye fluorescence; stronger effect = higher value; B-score at 10 µM; 310,000 tested, 0.13% active; Q61143;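 active means B-score of the integrated fluorescence ratio above library mean plus 3 SD, and starting fluorescence ratio within library mean plus 5 SD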;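 further: higher score means more depolarization so channel activation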
# TRPC4 potent: allosterically enhances the mouse TRPC4 cation channel; HEK293 TRPC4beta/mu-opioid, DAMGO EC20, Fluo-4 Ca2+ flux; stronger effect = higher value; 310,000 tested, 0.42% active; B-score at 10 µM; AID 2227; Q9QUQ5;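 active means B-score of calcium response area above 5 SD of library B-scores, with initial fluorescence ratio within 5 SD of library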;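 further: B-score of integrated fluorescence ratio over time as area under calcium response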
# TRPC4 sel inh 2: mouse TRPC4 off-target activity of TRPC6 inhibitors, second screen. HEK293 TRPC4/MOR, membrane potential dye fluorescence; channel activated by saturating DAMGO dose. inhibition, % at 10 µM. 920 tested, 42% active. shares compounds with TRPC6 inh;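 active means compounds whose fluorescence signal differed from control wells by over 3 SD, either direction, in both duplicate plates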
# TRPC4 spec: selectivity of TRPC6 inhibitors: effect on mouse TRPC4 | activity change, negative = inhibition, % at 10 µM | shares compounds with TRPC6 inh | HEK293 TRPC4/mu-opioid, membrane potential fluorescence | 920 tested, 61% active;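 active means rise or fall in signal beyond 3 SD of buffer-only wells in both replicate plates, either sign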;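 further: integrated kinetic ratio of fluorescence range over baseline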
# HEK293 MPD ctr 2-1: second check of TRPC6 inhibitor effects in parental HEK293 cells | shares compounds with TRPC6 inh | parental HEK293 membrane potential dye fluorescence; maximal acetylcholine challenge after compound addition | signal change vs control, % at 10 µM | 920 tested, 31% active;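 active means membrane potential signal moving either way by over 3 SD of the maximum-effect control, in both duplicate plates, meaning non-specific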
# HEK293 MPD ctr-1: parental HEK293 nonspecific activity of TRPC6 inhibitors; shares compounds with TRPC6 inh; parental HEK293 membrane potential dye fluorescence; membrane potential signal change, % at 10 µM; 920 tested, 60% active;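 active means membrane potential signal shifting up or down by more than 3 SD of buffer-only wells, on both duplicate plates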
# HEK293 MPD ctr-2: counter-screen for TRPC6 modulators: effect in parental HEK293 cells | membrane potential dye fluorescence | shares compounds with TRPC6 inh | membrane potential signal change, % at 10 µM | 2,400 tested, 51% active;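 active means membrane potential signal moves up or down beyond 5 SD from buffer-only wells, on both duplicate plates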
# HEK293 MPD ctr 2-2: second counter-screen for TRPC6 modulators: effect in parental HEK293 cells. membrane potential dye fluorescence; after compound, maximal acetylcholine stimulation. shares compounds with TRPC6 inh. 2,400 tested, 14% active. inhibition, % at 10 µM. AID 488926;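 active means membrane potential signal drops by more than 5 SD from the mean control signal, in both duplicate plates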;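 further: plate controls were acetylcholine ECmax control wells for no effect and buffer only wells for full effect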
# TRPC4/MOR mod: tests whether TRPC6 modulators also affect mouse TRPC4 | shares compounds with TRPC6 inh | HEK293 TRPC4/mu-opioid, membrane potential fluorescence | percent change from control (negative = decrease, positive = increase), % at 10 µM | 2,400 tested, 69% active;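 active means membrane potential signal moved up or down beyond 5 SD of buffer control wells, in both duplicate plates, actives on both sides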;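 further: plate controls were assay buffer wells for no effect and DAMGO maximal-effect wells for full effect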
# TRPC4/MOR inh 2: mouse TRPC4 off-target activity of TRPC6 modulators, second screen; shares compounds with TRPC6 inh; HEK293 TRPC4/mu-opioid, membrane potential dye fluorescence; stimulated with maximal-effect DAMGO; inhibition, % at 10 µM; 2,400 tested, 55% active;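 active means drop in membrane potential signal beyond 5 SD of the control wells in both duplicate plates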;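 further: TRPC4 counter screen for TRPC6 hits run under conditions tuned for TRPC6 not TRPC4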
# TRPC6 inh conf: confirmation of mouse TRPC6 inhibitors; shares compounds with TRPC6 inh; HEK293-TRPC6, membrane potential dye, ACh-evoked depolarization; inhibition, % at 10 µM; 3,300 tested, 43% active; AID 488960;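 active means fluorescence ratio falls more than 5 SD below the full-stimulation control mean, in both duplicate runs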;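 further: integrated fluorescence ratio of peak minus minimum over baseline after agonist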
# TRPC6 act confirm: confirmation of mouse TRPC6 activators. shares compounds with TRPC6 inh. HEK293-TRPC6 membrane potential dye fluorescence, FDSS. activation, % at 10 µM. 2,800 tested, 11% active;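 active means ratio signal rise beyond 5 SD above unstimulated control wells' mean, seen in both duplicate runs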;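 further: plate controls were buffer EC0 wells for no effect and acetylcholine ECmax response for full effect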
# Starred values were filed as active, the others as inactive; i = inactive; / = no result given.
SMILES,TRPC4 block,TRPC4 act,TRPC6 inh,TRPC6 act,TRPC4 potent,HEK293 MPD ctr-2,HEK293 MPD ctr 2-2,TRPC4/MOR mod,TRPC4/MOR inh 2,TRPC6 inh conf,TRPC6 act confirm,others
Fc1cccc(CCN2CCNC[C@@H]2Cc2ccccc2)c1,i,i,-5.4*,i,i,i,i,i,39%*,i,i,
COc1ccccc1Nc1c2ccccc2nc2ccccc12,i,i,-6.7*,i,i,-182%*,i,-36%*,68%*,50%*,i,
CCCCN(CCCC)c1nc(OC)nc(-n2nnc(C(C)=O)c2C)n1,i,i,i,11*,i,240%*,i,57%*,i,i,96%*,
Cc1[nH]c2ccccc2c1/C=N/Nc1ccc([N+](=O)[O-])cc1,i,i,i,11*,i,144%*,i,36%*,i,i,56%*,
Cc1ccc(OS(=O)(=O)c2c(C)nn(C)c2Cl)c(C)c1,i,i,-6.5*,i,i,i,i,i,i,72%*,i,
COc1ccccc1Nc1nnc(SCC(=O)N2CCCC2)s1,i,i,i,i,i,/,/,/,/,/,/,
CCN(c1ccccc1)S(=O)(=O)c1cccc(C(=O)N2CCN(S(=O)(=O)c3ccccc3)CC2)c1,i,i,-11*,i,i,/,/,/,/,i,/,TRPC4 sel inh 2=i;TRPC4 spec=i;HEK293 MPD ctr 2-1=i;HEK293 MPD ctr-1=i
CCCCN(C)C(=O)C1CCCN(S(=O)(=O)c2ccc3c(c2)CC(C)N3C(=O)C2CC2)C1 (centres undefined),i,i,i,i,i,/,/,/,/,/,/,
CCC1=Nc2cc(C(=O)NCCCN3CCN(C)CC3)ccc2Sc2ccccc21,i,i,i,i,i,/,/,/,/,/,/,
Cc1ccc(CNC(=O)CCCn2nc(C)c3c(C)n(-c4ccccc4)nc3c2=O)cc1,i,i,i,i,i,/,/,/,/,/,/,
NS(=O)(=O)c1cc(C(=O)NC2CCSc3ccccc32)ccc1Cl (centres undefined),i,i,i,13*,i,122%*,i,32%*,i,i,70%*,
CS(=O)(=O)c1nc2c(cc1C#N)CCCC2,i,i,i,i,i,/,/,/,/,/,/,
CC(C(=O)Nc1ccc(C(N)=O)cc1)N1C(=O)c2ccccc2S1(=O)=O (centres undefined),i,i,i,i,i,/,/,/,/,/,/,
CN(C(=O)CSc1nc2ccccc2s1)c1c(N)n(Cc2ccccc2)c(=O)[nH]c1=O,i,i,i,i,i,/,/,/,/,/,/,
Cc1ccc(N(C(=O)c2snc(C(N)=O)c2N)C(C(=O)NCc2ccccc2)c2ccncc2)c(C)c1 (centres undefined),i,i,i,i,i,/,/,/,/,/,/,
Cc1cccc(-c2cc3nc(C)c(C)c(NCCCn4ccnc4)n3n2)c1,i,i,-7.4*,i,i,/,/,/,/,76%*,i,TRPC4 sel inh 2=58%*;TRPC4 spec=-18%*;HEK293 MPD ctr 2-1=i;HEK293 MPD ctr-1=i
c1ccc(-c2nc3nc4ccccc4nc3n2Cc2ccco2)cc1,i,i,i,i,i,/,/,/,/,/,/,
Cc1onc(-c2c(Cl)cccc2Cl)c1C(=O)N1CCc2ccccc21,i,i,-5.1*,i,i,i,i,12%*,i,i,i,
Cc1ccc(-c2csc(=Nc3cccnc3)n2CCCn2ccnc2)cc1C,i,i,-5.4*,i,i,106%*,i,15%*,65%*,44%*,/,
O=C(c1cccc(-n2cccc2)c1)N1CCN(S(=O)(=O)c2c(F)cccc2F)CC1,i,i,-6.1*,i,i,i,i,i,i,44%*,/,
CCCCn1c(-c2ccco2)nc2oc3ccccc3c(=O)c2c1=O,i,i,i,i,i,/,/,/,/,/,/,
c1ccc2oc(C3=NNC(=NC4CC4)SC3)cc2c1,i,i,-8.4*,i,i,/,/,/,/,i,i,TRPC4 sel inh 2=i;TRPC4 spec=i;HEK293 MPD ctr 2-1=i;HEK293 MPD ctr-1=i
CCOC(=O)C1CCN(c2nc(-c3ccc(C)cc3)nc3ccccc23)CC1,i,i,i,i,i,/,/,/,/,/,/,
Cn1c(-c2ccc(F)cc2)cnc1NCc1ccccc1F,i,i,i,i,i,/,/,/,/,/,/,
NC(=NCCc1c[nH]c2ccccc12)NC(=O)c1ccc(F)cc1,i,i,-6.5*,i,i,i,i,i,54%*,44%*,i,
O=C(CSc1nnc(C2CC2)n1Cc1ccccc1)c1cc2ccccc2o1,i,i,-5.2*,i,i,169%*,i,24%*,i,i,/,
COc1ccc(O)c(/C=N/Nc2nc3ccccc3[nH]2)c1,i,i,-5*,i,i,i,i,i,i,i,i,
CCn1c(SCC(=O)Nc2ccc(C)cc2)nc2sc3c(c2c1=O)CCN(C)C3,i,i,i,i,i,/,/,/,/,/,/,
O=C(Oc1ccc(NC(=O)c2cc3c(cc2Br)OCO3)cc1)c1ccccc1,i,i,i,i,i,/,/,/,/,/,/,
COCCCn1c(=O)c2sccc2n2c(CCCC(=O)NCc3cccc(OC)c3)nnc12,i,i,i,i,i,/,/,/,/,/,/,
